Test results published in ChEMBL document CHEMBL4196162, “Target-Directed Self-Assembly of Homodimeric Drugs Against β-Tryptase” (ACS Med Chem Lett, 2018).
Activity calls are given as the source filed them. The rule behind the calls is not given here.

Tests used:
[1] = Inhibition of beta-tryptase in human HMC1 cells assessed as decrease in A23187-induced degranulation in supernatant incubated for 2 hrs followed by A23187 addition measured after 1 hr; format: cell-based
Outline: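 Cultured HMC1 human mast cells exposed to inhibitor (10 nM to 100 μM) for 2 h, then degranulated with 1 μM A23187 in PBS. After 1 h, supernatant tested for tryptase activity. IC50 and SEM from nonlinear regression with unconstrained Hill slope.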

[2] = species: Homo sapiens; assay: Reversal inhibition of recombinant human lung beta-tryptase assessed as recovery of enzymatic activity at 10 uM using N-tert-butoxycarbonyl-Gln-Ala-Arg-AMC as substrate measured over 216 hrs
[3] = Inhibition of recombinant human lung beta-tryptase using N-tert-butoxycarbonyl-Gln-Ala-Arg-AMC as substrate incubated for 3 hrs followed by substrate addition measured every 30 secs for 15 mins in presence of 100 pM of tryptase
Outline: (§1)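 Purified tryptase tested at several enzyme concentrations. IC50 from nonlinear regression with no Hill slope constraint.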

[4] = Inhibition of recombinant human lung beta-tryptase using N-tert-butoxycarbonyl-Gln-Ala-Arg-AMC as substrate incubated for 3 hrs followed by substrate addition measured every 30 secs for 15 mins in presence of 10 pM of tryptase; outline: as §1
[5] = Inhibition of beta-tryptase in human HMC1 cells assessed as decrease in A23187-induced degranulation in cell lysates incubated for 2 hrs followed by A23187 addition measured after 1 hr; format: cell-based
Outline: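 HMC1 human mast cell lysates tested for tryptase activity in the presence of inhibitor. IC50 and SEM from nonlinear regression with unconstrained Hill slope.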

[6] = Inhibition of recombinant human lung beta-tryptase using N-tert-butoxycarbonyl-Gln-Ala-Arg-AMC as substrate incubated for 3 hrs followed by substrate addition measured every 30 secs for 15 mins in presence of 1 nM of tryptase; outline: as §1

- IC50 [1]: 137 µM
- IC50 [5]: 21.8 µM
Compound: NCc1cccc(C2CCN(C(=O)c3cccc(NC(=O)C(O)C4(O)CCC4)c3)CC2)c1 (stereo unspecified)
- inhibition [2]: Active
- IC50 [3]: 0.17 µM
- IC50 [4]: 0.64 µM
- IC50 [6]: 8.1 µM
